# Screening results as filed in PubChem BioAssay.
# This is a sample that favours compounds with a hit; in the whole collection about 3.7% have one here.
# Kir21 block: inhibitors of mouse Kir2.1 inward-rectifier potassium channel. Inward rectifier potassium channel 2 (Mus musculus), P35561. HEK293-Kir2.1, FluxOR thallium flux fluorescence; active compounds read low. B-score at 10 µM. 310,000 compounds, 0.85% hits. AID 1672, 2009;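 active = fluorescence ratio B-score at or below minus 3 SD of library scores, with starting-brightness B-score within 2 SD, cut at about -4.2 in these data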;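 note: channel flux triggered by added potassium and thallium sulfate stimulus; B-score of peak minus minimum fluorescence over baseline after thallium stimulus; more negative B-score means stronger Kir2.1 block with less thallium influx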
# KCNQ1 block: inhibitors of human KCNQ1 channel, primary screen, cell-based, thallium flux, high-throughput; Potassium voltage-gated channel subfamily KQT member 1 (Homo sapiens), P51787; CHO-K1 KCNQ1, FluxOR thallium flux fluorescence; active compounds read high; B-score at 10 µM; 310,000 compounds, 1.3% hits; AID 2642, 2010;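 active = compounds whose thallium flux B-score, printed positive for inhibition, exceeds three library SD while starting fluorescence stays within three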;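 note: channel opened by potassium depolarization with thallium stimulus after 20 min compound exposure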
# Target sequence (P51787 whole entry, looked up): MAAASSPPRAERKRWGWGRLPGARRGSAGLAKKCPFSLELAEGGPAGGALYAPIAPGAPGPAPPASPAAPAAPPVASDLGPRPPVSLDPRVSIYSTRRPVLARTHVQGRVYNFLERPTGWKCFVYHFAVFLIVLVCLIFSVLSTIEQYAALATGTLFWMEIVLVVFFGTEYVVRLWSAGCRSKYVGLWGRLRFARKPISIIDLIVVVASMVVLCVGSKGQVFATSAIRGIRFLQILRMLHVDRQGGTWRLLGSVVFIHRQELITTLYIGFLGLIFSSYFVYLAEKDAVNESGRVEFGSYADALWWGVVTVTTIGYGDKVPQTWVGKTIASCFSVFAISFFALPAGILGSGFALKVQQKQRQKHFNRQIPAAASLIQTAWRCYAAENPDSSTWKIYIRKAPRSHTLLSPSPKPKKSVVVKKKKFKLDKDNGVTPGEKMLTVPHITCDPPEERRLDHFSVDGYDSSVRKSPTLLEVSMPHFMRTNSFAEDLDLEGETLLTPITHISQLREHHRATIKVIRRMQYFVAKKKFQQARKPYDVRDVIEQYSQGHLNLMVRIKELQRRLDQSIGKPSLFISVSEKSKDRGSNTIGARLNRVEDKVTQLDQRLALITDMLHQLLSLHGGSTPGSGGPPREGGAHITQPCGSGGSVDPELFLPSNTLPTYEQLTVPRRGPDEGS
# KCNK9 inh-1: KCNK9 potassium channel inhibitors, primary screen, HEK293 cells, thallium flux. B-score at 10 µM. AID 488922, 2010. Potassium channel subfamily K member 9 (Homo sapiens), Q9NPC2. FluxOR thallium flux fluorescence; active compounds read low. 310,000 compounds, 1.2% hits;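 active = ratio B-score over 3 SD below the library mean, with starting fluorescence within 5 SD of its mean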;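 note: negative B-score means less thallium flux so channel inhibition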
# KCNQ1 act: potentiators or activators of KCNQ1 channel, primary screen, cell-based, thallium flux, high-throughput. B-score at 10 µM. CHO-K1 KCNQ1, thallium flux FluxOR fluorescence; active compounds read high. 310,000 compounds, 0.35% hits. AID 2648, 2010;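 active = fluorescence ratio B-score, a plate-corrected score, at least three library SD, with initial intensity B-score within 5 SD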
#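 Schedule – 37 °C overnight plating, 90-min dark dye load, 20-min compound pretreatment · System – stable KCNQ1 CHO-K1 line · Probe or stimulus – thallium- and potassium-containing depolarizing buffer · Measured by – kinetic FluxOR fluorescence, 10 s baseline plus 110 s post-stimulus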
# hERG protect: hERG rescue from dofetilide block, primary screen, cell-based, CHO-hERG, FluxOR thallium flux, dofetilide IC70. 310,000 compounds, 0.51% hits. dofetilide IC70 present. Voltage-gated inwardly rectifying potassium channel KCNH2 (Homo sapiens), Q12809. activation (rescue from dofetilide block), less the hit threshold, % at 10 µM;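 active = activation above the mean of controls blocked by dofetilide plus 5 SD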;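 note: thallium influx through hERG after potassium depolarization seen as dye fluorescence rise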
# KCNK3 block: human KCNK3 channel inhibitors, primary screen, CHO cells, FluxOR thallium flux, B-score | Potassium channel subfamily K member 3 (Homo sapiens), O14649 | FluxOR fluorescence; active compounds read low | B-score at 10 µM | 340,000 compounds, 0.84% hits;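 active = B-score under library mean minus 4 SD, starting fluorescence ratio at most library mean plus 5 SD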;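 note: more negative B-score means stronger inhibition of thallium flux through KCNK3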
# hERG ctr: hERG channel inhibition, counter-screen for Kir2.1 inhibitor project, cell-based, thallium flux | shares compounds with Kir21 block | inhibition, % at 10 µM | 320 compounds, 20% hits | AID 2236, 2010 | hERG-expressing cells;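 note: host cells are CHO cells stably expressing hERG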
# KCNK9 inh-2: KCNK9 channel inhibition, selectivity assay for Kir2.1 inhibitor project, cell-based | AID 2329, 2010 | shares compounds with Kir21 block | KCNK9-expressing cells, ion flux inhibition | 320 compounds, 5% hits | inhibition, % at 10 µM
# Kir2-1 patch inh: mouse Kir2.1 channel blockers, Kir2.1 inhibitor project, cell-based, secondary, automated electrophysiology | 320 compounds, 71% hits | Kir2.1 cells, automated patch-clamp current inhibition | inhibition, % at 25 µM | shares compounds with Kir21 block
# * hit, by the source's call; i = inactive; x = no result given. Unless noted, the rule behind the calls is not given here.
SMILES,Kir21 block,KCNQ1 block,KCNK9 inh-1,KCNQ1 act,hERG protect,KCNK3 block,hERG ctr,KCNK9 inh-2,Kir2-1 patch inh
Cc1ccc(S(=O)(=O)Oc2ccccc2/C=N/N=C(N)N)cc1,-11.4*,i,i,i,-19.9,i,61.0%*,i,i
CN(C)CCCOc1ccc(C(C)(C)c2ccccc2)cc1,-6.58*,i,i,i,-15.0,i,i,i,39.2%*
CCCc1ccccc1OCCNS(=O)(=O)c1cc2c(cc1C)OCC(=O)N2,-6.51*,i,i,i,-18.4,i,i,i,i
CN(C)CCCNC(=O)c1ccccn1,-0.1,i,i,i,-4.5,i,x,x,x
CSc1ccc(NC(=O)NCCCN2CCC(Cc3ccccc3)CC2)cc1,-5.96*,i,i,i,-19.8,i,75.0%*,i,20.4%*
Cc1cc(C)cc(N(CCC#N)C(=O)COC(=O)C2CCN(S(=O)(=O)c3ccc(C)c(C)c3)CC2)c1,1.11,i,i,i,-9.9,i,x,x,x
O=C(NCCCN1CCOCC1)c1ccc(CSc2ccc(Cl)cc2)cc1,-7.83*,i,i,i,-12.6,i,46.0%*,i,20.7%*
O=C(O)c1ccccc1CSc1nc2ccccc2[nH]1,-1.32,i,i,i,-4.5,i,x,x,x
COc1ccc(C2=Nn3c(nnc3-c3ccccc3OC)SC2)cc1OC1CCOC1 (stereo not drawn),x,x,x,x,x,i,x,x,x
CCOC(=O)/C(=N\Nc1ccccc1Cl)N1CCN(C)CC1,-0.53,i,i,i,-5.6,i,x,x,x
Cc1cc(SCC(=O)OCC(=O)N2CCCC2=O)c(C)cc1Br,6.45,i,i,i,-6.5,i,i,i,i
O=C(COc1ccccc1CNCc1ccccc1)Nc1ccccc1,-10.3*,i,i,i,-11.8,i,49.0%*,i,42.7%*
O=C(CCCOc1ccccc1)N1CCCc2ccccc21,-2.13,i,i,i,-3.9,i,x,x,x
O=C(Oc1cccc(OC(=O)c2ccco2)c1)c1ccco1,-5.72*,i,i,i,-6.6,i,i,i,i
Cc1cc(OCC(O)CN2CCc3ccccc3C2)cc(C(C)C)c1 (stereo not drawn),-13.1*,i,i,i,-12.0,i,58.0%*,i,6.0%*
N#CCCN(C1CCCCC1)S(=O)(=O)c1cccc2nsnc12,-1.61,i,i,i,-9.3,i,x,x,x
Nc1ccc(-c2ccc(N)cc2C(F)(F)F)c(C(F)(F)F)c1,-6.4*,i,i,i,-10.3,i,i,48.0%*,i
Cn1c(-c2ccc(F)cc2)cnc1NCc1ccc(F)cc1,-10.2*,i,i,i,-12.0,i,i,i,59.9%*
Cc1c(Cl)cccc1Nc1nc(NCCO)c2ccccc2n1,-9.54*,i,i,i,-14.4,i,i,i,31.1%*
Cc1onc(-c2ccccc2)c1CNS(=O)(=O)c1cccc(Cl)c1,-9.8*,i,i,i,-4.2,i,i,i,12.4%*
CN(C)CCNC(=O)c1onc(CSc2ccc(F)cc2)c1C(=O)NCCN(C)C,0.7,i,i,i,-7.2,i,x,x,x
C=CCn1c(=O)c(C(=O)Nc2ccc(C)cn2)c(O)c2ccccc21,0.45,i,i,i,-5.0,i,x,x,x
CCC(C)Sc1ccc(-c2nc3ccccn3c2NCc2ccccc2)cc1OC (stereo not drawn),x,x,x,x,x,i,x,x,x
Nc1ccc(C(=O)N2CCN(S(=O)(=O)/C=C/c3ccccc3)CC2)cc1[N+](=O)[O-],-0.32,i,i,i,-10.0,i,x,x,x
CCS(=O)(=O)N1CCC(NC(=O)C(Cc2cc(OC)ccc2OC)NC(C)=O)CC1 (stereo not drawn),1.87,i,i,i,-15.5,i,i,i,i
SMILES,Kir21 block,KCNQ1 block,KCNK9 inh-1,KCNQ1 act,hERG protect,KCNK3 block,hERG ctr,KCNK9 inh-2,Kir2-1 patch inh
c1ccc(-c2nnc3ccc(N4CCCC4)nn23)cc1,-0.63,i,i,i,-9.3,i,x,x,x
COC(=O)c1cc(C(=O)NNC(=O)c2ccc3c(c2)OCO3)cc([N+](=O)[O-])c1,x,x,x,x,x,i,x,x,x
NC(=O)C1=C[C@H](c2ccc(Br)cc2)C[C@H](OCc2ccc(CO)cc2)O1,-7.06*,i,i,i,-5.4,i,i,i,22.7%*
Cc1c(CCOC(=O)C23CC4CC(CC(C)(C4)C2)C3)sc[n+]1CC(=O)c1ccccc1,-2.24,i,i,i,-15.3,i,x,x,x
COc1ccccc1/C=C(\NC(=O)c1ccccc1)C(=O)NCc1ccco1,3.92,i,i,i,-3.5,i,i,i,i
Cc1ccc(CC(=O)Nc2ccccc2-c2ccccc2)cc1C,-3.1,i,i,i,-6.8,i,x,x,x
CNCCC1Sc2ccccc2Oc2ccccc21 (stereo not drawn),-5.94*,i,i,i,-5.5,i,i,i,1.9%*
Cc1ccc(NC(=O)c2ccc(Cn3cc(Cl)cn3)o2)c(C)c1,-10*,i,i,i,-9.7,i,i,i,50.6%*
COc1ccc(CN2CCN(C3CCC3)CC2CCO)c(F)c1 (stereo not drawn),-0.45,i,i,i,-2.0,i,x,x,x
CC(C)C(C(=O)NCC1CCCO1)N(C(=O)CNS(=O)(=O)c1ccccc1)c1ccc(F)cc1 (stereo not drawn),-2.4,i,i,i,-13.8,i,x,x,x
Cc1cc(C)c(C)c(S(=O)(=O)NCC(=O)Nc2ccccc2F)c1C,-6.93*,i,i,i,-6.5,i,i,i,i
